Test results reported in ChEMBL document CHEMBL4725283, “Selective Peptidomimetic Inhibitors of NTMT1/2: Rational Design, Synthesis, Characterization, and Crystallographic Studies” (J Med Chem, 2020).

Legend:
Homo sapiens [1] = species on record: Homo sapiens; experiment: Selectivity for human NTMT2 over human EZH2 complex Y641F mutant at 100 uM
Outline: (§1)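 Single-point panel screen against 41 PKMTs, PRMTs, DNMTs and NTMT1/2. Each compound was tested at 100 µM, in duplicate (n=2).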

Homo sapiens [2] = species on record: Homo sapiens; experiment: Selectivity for human NTMT1 over human SUV420H1TV2 at 100 uM; outline: as §1
Homo sapiens [3] = species on record: Homo sapiens; experiment: Selectivity for human NTMT1 over human EZH2 complex Y641F mutant at 100 uM
Outline: (§2)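 Panel of 41 PKMTs, PRMTs, DNMTs and NTMT1/2, tested at 100 µM compound in duplicate (n=2).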

Homo sapiens [4] = species on record: Homo sapiens; experiment: Selectivity for human NTMT1 over human DOT1L at 100 uM; outline: as §2
Homo sapiens [5] = species on record: Homo sapiens; experiment: Selectivity for human NTMT2 over human SMYD1 at 100 uM; outline: as §1
Homo sapiens [6] = species on record: Homo sapiens; experiment: Selectivity for human NTMT2 over human G9a at 100 uM; outline: as §1
Homo sapiens [7] = species on record: Homo sapiens; experiment: Selectivity for human NTMT1 over human MLL3 complex at 100 uM; outline: as §2
Homo sapiens [8] = species on record: Homo sapiens; experiment: Selectivity for human NTMT1 over human MLL4 complex at 100 uM; outline: as §2
Homo sapiens [9] = species on record: Homo sapiens; experiment: Selectivity for human NTMT2 over human PRDM9 at 100 uM; outline: as §1
Homo sapiens [10] = species on record: Homo sapiens; experiment: Selectivity for human NTMT1 over human MLL1 complex at 100 uM; outline: as §2
Homo sapiens [11] = species on record: Homo sapiens; experiment: Selectivity for human NTMT1 over human G9a at 100 uM; outline: as §2
Homo sapiens [12] = species on record: Homo sapiens; experiment: Selectivity for human NTMT1 over human NSD3 at 100 uM; outline: as §2
Homo sapiens [13] = species on record: Homo sapiens; experiment: Selectivity for human NTMT1 over human SET7/9 at 100 uM; outline: as §2
Homo sapiens [14] = species on record: Homo sapiens; experiment: Selectivity for human NTMT2 over human MLL4 complex at 100 uM; outline: as §1
Homo sapiens [15] = species on record: Homo sapiens; experiment: Selectivity for human NTMT2 over human MLL3 complex at 100 uM; outline: as §1
Homo sapiens [16] = species on record: Homo sapiens; experiment: Selectivity for human NTMT2 over human MLL2 complex at 100 uM; outline: as §1
Homo sapiens [17] = species on record: Homo sapiens; experiment: Selectivity for human NTMT2 over human PRDMT4 at 100 uM; outline: as §1
Homo sapiens [18] = species on record: Homo sapiens; experiment: Selectivity for human NTMT1 over human NSD2 E1099K mutant at 100 uM; outline: as §2
[19] = Drug penetration in human HCT116 cells at 100 uM by MALDI-MS analysis; type: ADME, cell-based; settings: hct-116, 100 µM
Outline: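 HCT116 cells in McCoy's 5A with 10% FBS and 1% antibiotic-antimycotic, seeded at 0.1 × 10^6 cells/mL in 24-well plates and held overnight at 37 °C, 5% CO2. Compound added for the specified time, with TAT peptide as control. Cells washed three times with PBS, lysed by two snap-freezes in liquid nitrogen, and the lysate checked for compound by MALDI with DHB matrix.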

[20] = molecular target: Protein arginine N-methyltransferase 1 (Rattus norvegicus, UniProt Q63009); experiment: Inhibition of rat His6-tagged PRMT1 expressed in Escherichia coli BL21(DE3) using H4-21 peptide as substrate preincubated for 10 mins in presence of SAM followed by substrate addition by fluorescence assay
Sequence of Protein arginine N-methyltransferase 1 (Q63009 whole entry): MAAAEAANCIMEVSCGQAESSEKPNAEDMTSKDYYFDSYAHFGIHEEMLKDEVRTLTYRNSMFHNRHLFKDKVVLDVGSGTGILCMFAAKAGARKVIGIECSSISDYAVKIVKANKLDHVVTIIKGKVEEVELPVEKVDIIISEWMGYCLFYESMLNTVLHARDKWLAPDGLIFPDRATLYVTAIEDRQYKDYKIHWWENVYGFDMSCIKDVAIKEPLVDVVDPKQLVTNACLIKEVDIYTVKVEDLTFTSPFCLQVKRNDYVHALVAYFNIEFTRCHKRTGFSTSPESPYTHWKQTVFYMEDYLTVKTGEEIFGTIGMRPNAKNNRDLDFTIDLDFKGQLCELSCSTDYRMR

Homo sapiens [21] = species on record: Homo sapiens; experiment: Selectivity for human NTMT1 over human DNMT3b at 100 uM; outline: as §2
Homo sapiens [22] = species on record: Homo sapiens; experiment: Selectivity for human NTMT1 over human SMYD1 at 100 uM; outline: as §2
Homo sapiens [23] = species on record: Homo sapiens; experiment: Selectivity for human NTMT2 over human NSD3 at 100 uM; outline: as §1
Homo sapiens [24] = species on record: Homo sapiens; experiment: Selectivity for human NTMT2 over human PRDMT5 at 100 uM; outline: as §1

Selectivity ratio (Homo sapiens [1]): > 100 | Selectivity ratio (Homo sapiens [2]): > 100 | Selectivity ratio (Homo sapiens [3]): > 100 | Selectivity ratio (Homo sapiens [4]): > 100 | Selectivity ratio (Homo sapiens [5]): > 100 | Selectivity ratio (Homo sapiens [6]): > 100 | Selectivity ratio (Homo sapiens [7]): > 100 | Selectivity ratio (Homo sapiens [8]): > 100 | Selectivity ratio (Homo sapiens [9]): > 100 | Selectivity ratio (Homo sapiens [10]): > 100 | Selectivity ratio (Homo sapiens [11]): > 100 | Selectivity ratio (Homo sapiens [12]): > 100 | Selectivity ratio (Homo sapiens [13]): > 100 | Selectivity ratio (Homo sapiens [14]): > 100 | Selectivity ratio (Homo sapiens [15]): > 100 | Selectivity ratio (Homo sapiens [16]): > 100 | Selectivity ratio (Homo sapiens [17]): > 100 | Selectivity ratio (Homo sapiens [18]): > 100 | Drug uptake [19]: Not Active | IC50 [20]: > 100 µM | Selectivity ratio (Homo sapiens [21]): > 100 | Selectivity ratio (Homo sapiens [22]): > 100 | Selectivity ratio (Homo sapiens [23]): > 100 | Selectivity ratio (Homo sapiens [24]): > 100
SMILES: N=C(N)NCCC[C@H](NC(=O)[C@H](CCCCN)NC(=O)[C@@H]1CCCN1C(=O)Cc1ccc(O)cc1)C(N)=O
